Reference: publication PMC8413131 (Oncogene, 2021)

Key:
CWR22Rv1 cells = experiment: Cell growth assay; format: cell-based; details: for cell growth, 3 days: CWR22Rv1, FBS, 5 μM Abi, 20 μM Enza, 20 μM Apal, 0.25-1.0 μM ARVibs, Fig.4A-4B
C4-2B MDVR cells = experiment: Cell growth assay; format: cell-based; details: for cell growth, 3 days: FBS, 5 μM Abi, 20 μM Enza, 20 μM Apal, 0.25-1.0 μM ARVibs, Fig.4A-4B
[1] = test system: AR-V7 and AR mutants (T878A, K581R, V716M, L702H); experiment: PSA luciferase reporter, AR-V7 and AR mutants in 293 cells; format: cell-based; details: FBS conditions, 16 hours, Fig.2G
Summary of the method: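 293 cells in FBS medium transfected with vector, AR-V7 or mutant AR (T878A, K581R, L702H, V716M) plus a PSA promoter–luciferase plasmid. Then exposed to anti-androgens or test compound for 16 h before luciferase read-out. Mean ± SD of three independent experiments.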

VCaP xenografts = experiment: Relapsed VCaP tumor model, combination with Enza; format: in vivo, mice; details: relapsed VCaP tumors
wild-type AR (WT-AR) = experiment: PSA luciferase reporter, WT-AR in 293 cells; format: cell-based; details: FBS conditions, 16 hours, Fig.2G
CWR22Rv1 xenografts = experiment: CWR22Rv1 tumor xenografts in SCID mice; format: in vivo; details: 25 mg/Kg i.p., Supplementary Fig.6B
Summary of the method: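 C.B17 SCID males, 4–5 weeks old, given 3 million CWR22Rv1 cells mixed 1:1 with matrigel s.c. in flank. Randomized at 50–100 mm3 tumor volume. Test compound 25 mg/kg i.p. vs vehicle (15% Cremophor EL, 82.5% PBS, 2.5% DMSO, i.p.). Calipers twice weekly; volume = L×W×W×0.52. Tumors, liver and kidney harvested and weighed after 3 weeks; liver and kidney H&E stained.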

LuCaP 35CR xenografts = experiment: LuCaP35CR PDX model, oral administration; format: in vivo, mice; details: 150 mg/Kg p.o.
[2] = ref [20], [21]; cited from earlier work
AR = experiment: Western blot of AR expression in CWR22Rv1 cells; format: cell-based; details: 1 μM, 16 hours

C[C@]12CC[C@H](O)CC1=CC[C@@H]1[C@@H]2CC[C@]2(C)C(c3cccnc3)=CC[C@@H]12 [Abi, abiraterone]
cell growth, 3 days (CWR22Rv1 cells): resistant
cell growth, 3 days (C4-2B MDVR cells): resistant

CNC(=O)c1ccc(N2C(=S)N(c3cnc(C#N)c(C(F)(F)F)c3)C(=O)C23CCC3)cc1F [Apal, apalutamide]
cell growth, 3 days (CWR22Rv1 cells): resistant
cell growth, 3 days (C4-2B MDVR cells): resistant
transcriptional activity mediated by AR-V7 and AR mutants [1]: could not suppress

CNC(=O)c1ccc(N2C(=S)N(c3ccc(C#N)c(C(F)(F)F)c3)C(=O)C2(C)C)cc1F [Enza, enzalutamide]
cell growth, 3 days (CWR22Rv1 cells): resistant
tumor PSA expression (mouse serum), single treatment (VCaP xenografts; Fig.6F): slightly, but insignificantly, suppressed
tumor growth, single treatment (VCaP xenografts; Enza 20 mg/Kg p.o., ARVib-7 75 mg/Kg orally, Fig.6C-6E): insignificantly inhibited
cell growth, 3 days (C4-2B MDVR cells): resistant
transcriptional activity mediated by AR-V7 and AR mutants [1]: could not suppress

CC(O)(CS(=O)(=O)c1ccc(F)cc1)C(=O)Nc1ccc(C#N)c(C(F)(F)F)c1 (centres unmarked) [bicalutamide]
WT-AR transcriptional activity (wild-type AR (WT-AR)): suppress
transcriptional activity mediated by AR-V7 and AR mutants [1]: could not suppress

O=C(Nc1ccc([N+](=O)[O-])cc1Cl)c1cc(Cl)ccc1O [niclosamide]
enhancement of Enza treatment (cell growth) (CWR22Rv1 cells; CWR22Rv1, 0.5 μM with 20 μM Enza, 3 days, Fig.6A): profoundly enhanced
mouse body weight (CWR22Rv1 xenografts): did not affect
enhancement of Enza treatment (cell growth) (C4-2B MDVR cells; 0.25 μM with 20 μM Enza, 3 days, Supplementary Fig.6E): profoundly enhanced
suppression of tumor growth / tumor volume compared to vehicle control (LuCaP 35CR xenografts; Fig.5C): 50%
tumor PSA expression (mouse serum) (LuCaP 35CR xenografts; Fig.5F): slightly suppressed
bioavailability [2]: ~ 10%
inhibition of AR expression (AR; dose series, Fig.1C left): 84.42%
inhibition of AR expression (AR; western blot, Fig.1B): 89.73%
